Activity calls are given as the source filed them. The rule behind the calls is not given here.
Assays:
Homo sapiens = species on record: Homo sapiens; experiment: Inhibition of Hedgehog signaling pathway (unknown origin); settings: concentration not given here
[1] = target: T1, Alkaline phosphatase, tissue-nonspecific isozyme (Homo sapiens) (UniProt P05186); experiment: Inhibition of recombinant human C-terminal His6-tagged alkaline phosphate activity (Leu18 to Ser502 residues) using CDP-star as substrate pretreated for 30 mins followed by substrate addition measured after 60 mins by luminescence assay
T1 sequence (whole entry): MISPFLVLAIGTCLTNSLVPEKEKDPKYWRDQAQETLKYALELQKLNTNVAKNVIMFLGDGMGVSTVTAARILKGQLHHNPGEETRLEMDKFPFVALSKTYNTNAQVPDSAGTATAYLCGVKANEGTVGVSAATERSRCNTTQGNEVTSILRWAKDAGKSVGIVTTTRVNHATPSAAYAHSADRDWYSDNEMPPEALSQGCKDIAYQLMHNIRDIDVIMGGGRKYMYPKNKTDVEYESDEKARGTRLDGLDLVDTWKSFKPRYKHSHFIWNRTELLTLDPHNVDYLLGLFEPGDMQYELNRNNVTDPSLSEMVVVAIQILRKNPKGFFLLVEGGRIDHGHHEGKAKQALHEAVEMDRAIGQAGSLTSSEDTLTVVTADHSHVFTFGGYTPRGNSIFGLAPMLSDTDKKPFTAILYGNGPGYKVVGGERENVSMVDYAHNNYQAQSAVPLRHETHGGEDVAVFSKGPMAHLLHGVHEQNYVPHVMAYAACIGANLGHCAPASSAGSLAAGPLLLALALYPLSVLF

[2] = Cytotoxicity against mouse C3H10T1/2 cells assessed as cell viability by CellTiter-Glo assay; type: cell-based, C3H 10T1/2; set-up: concentration or dose not given beside the values; settings: read-out: Activity
[3] = (§1) Inhibition of Hedgehog signaling pathway in mouse C3H10T1/2 cells assessed as reduction in purmorphamine-induced increase in alkaline phosphatase level using CDP-star as substrate pretreated for 1 hr followed by purmorphamine addition measured after 5 days by luminescence assay; type: cell-based
In short: (§2)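 Osteogenesis assay in multipotent C3H/10T1/2 mesenchymal progenitor cells; differentiation to osteoblasts driven by SMO agonist purmorphamine; read-out is induced alkaline phosphatase expression; IC50 derived from reduction of this signal.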

[4] = Inhibition of Hedgehog signaling in mouse Shh Light2 cells assessed as reduction in purmorphamine-induced Gli mediated transcriptional activity pretreated for 1 hr followed by purmorphamine addition measured after 48 hrs by luciferase reporter gene assay; type: cell-based
Mus musculus = species on record: Mus musculus; experiment: as §1; type: cell-based; in short: as §2
[5] = Cytotoxicity against mouse Shh Light2 cells assessed as cell viability by CellTiter Glo assay; type: cell-based, Shh Light II; set-up: concentration or dose not given beside the values; settings: read-out: Activity
C3H 10T1/2 = experiment: Cytotoxicity against mouse C3H10T1/2 cells by CellTiter-Glo assay; type: cell-based
Shh Light II = experiment: Cytotoxicity against mouse Shh Light2 cells by CellTiter Glo assay; type: cell-based
[6] = Mus musculus, C3H 10T1/2, read-out: IC50
[7] = Mus musculus, Shh Light2, read-out: IC50

Row | SMILES | inhibition (Homo sapiens) [%] | inhibition [1] | IC50 [3, 6] [µM] | IC50 [4, 7] [µM] | IC50 [3] | IC50 [4] | viability [2] [%] | inhibition (Mus musculus) | viability [5] [%] | IC50 (C3H 10T1/2) [µM] | IC50 (Shh Light II) [µM]
1 | CCOC(=O)CCCn1c(SCCOc2c(F)cccc2F)nc2ccccc21 | 12 |  |  |  |  |  |  |  |  |  | 
2 | Cc1ccc(C)c(OCCSc2nc3ccccc3[nH]2)c1 |  | inactive | 6.41 |  |  |  | > 80 |  |  |  | 
3 | Cc1cccc(C)c1OCCSc1nc2ccccc2[nH]1 |  | inactive | 1.76 | 3.16 |  |  | > 80 | Dose-dependent effect | > 80 |  | 
4 | c1ccc2cc(OCCSc3nc4ccccc4[nH]3)ccc2c1 |  | inactive | 4.49 | 7.29 |  |  | > 80 |  | > 80 |  | 
5 | Oc1ccc(OCCSc2nc3ccccc3[nH]2)cc1 |  | inactive | 2.23 | 8.12 |  |  |  |  |  | 7.12 | 7.7
6 | c1ccc(-c2ccc(OCCSc3nc4ccccc4[nH]3)cc2)cc1 |  | inactive |  |  | Not Active |  | > 80 |  |  |  | 
7 | Clc1cc(Cl)c(SCCSc2nc3ccccc3[nH]2)cc1Cl |  | inactive | 5.71 |  |  |  | > 80 |  |  |  | 
8 | Cc1cccc(C)c1OCCCSc1nc2ccccc2[nH]1 |  | inactive | 5.6 | 4.12 |  |  | > 80 |  | > 80 |  | 
9 | COc1ccc(SCCSc2nc3ccccc3[nH]2)cc1 |  | inactive | 5.63 | 3.55 |  |  | > 80 |  | > 80 |  | 
10 | COC(=O)c1cccc(OCCSc2nc3ccccc3[nH]2)c1 |  | inactive |  |  | Not Active | Not Active | > 80 |  | > 80 |  | 
11 | Cc1cccc(OCCCSc2nc3ccccc3[nH]2)c1 |  | inactive |  |  | Not Active |  | > 80 |  |  |  | 
12 | CC(C)c1cccc(OCCSc2nc3ccccc3[nH]2)c1 |  | inactive | 9.17 |  |  |  | > 80 |  |  |  | 
13 | Cc1cc(OCCSc2nc3ccccc3[nH]2)ccc1Cl |  | inactive | 2.57 | 7.89 |  |  | > 80 |  | > 80 |  | 
14 | Cc1ccc2nc(NCCOc3ccccc3)sc2c1 |  | inactive |  |  | Not Active |  | > 80 |  |  |  | 
15 | CS(=O)(=O)c1ccc(C(=O)Nc2ccc(Cl)c(-c3ccccn3)c2)c(Cl)c1 [VISMODEGIB] |  | inactive | 0.14 | 0.98 |  |  | > 80 |  | > 80 |  | 
16 | Fc1ccccc1OCCSc1nc2ccccc2[nH]1 |  | inactive | 2.32 |  |  |  | > 80 |  |  |  | 
17 | c1ccc(OCCSc2nc3ccccc3[nH]2)cc1 |  | inactive | 2.22 | 8.92 |  |  | > 80 |  | > 80 |  | 

Second part, led by results:

Row | inhibition (Homo sapiens) [%] | inhibition [1] | IC50 [3, 6] [µM] | IC50 [4, 7] [µM] | IC50 [3] | IC50 [4] | SMILES | viability [2] [%] | inhibition (Mus musculus) | viability [5] [%] | IC50 (C3H 10T1/2) [µM] | IC50 (Shh Light II) [µM]
18 |  | inactive | > 10 |  |  |  | Cc1ccc2nc(NCCOc3c(C)cccc3C)sc2c1 | > 80 |  |  |  | 
19 |  | inactive | 2.61 |  |  |  | COc1ccccc1OCCSc1nc2ccccc2[nH]1 | > 80 |  |  |  | 
20 |  | inactive | 3.06 | 3.48 |  |  | Cc1cccc(SCCSc2nc3ccccc3[nH]2)c1 | > 80 |  | > 80 |  | 
21 |  | inactive | > 10 |  |  |  | CC(C)c1ccccc1OCCSc1nc2ccccc2[nH]1 | > 80 |  |  |  | 
22 |  | inactive | 2.9 |  |  |  | Cc1ccc(C)c(OCCSc2nc3ccccc3[nH]2)c1C | > 80 |  |  |  | 
23 |  | inactive | 6.29 |  |  |  | Cc1ccc(OCCCSc2nc3ccccc3[nH]2)cc1 | > 80 |  |  |  | 
24 |  | inactive | 2.85 | > 10 |  |  | Clc1ccc(SCCCSc2nc3ccccc3[nH]2)cc1 | > 80 |  | > 80 |  | 
25 |  | inactive | 2.08 | 5.11 |  |  | Cc1cccc(OCCSc2nc3ccccc3[nH]2)c1 | > 80 |  | > 80 |  | 
26 |  | inactive |  |  | Not Active |  | Cc1ccc(OCCSc2nc3ccccc3[nH]2)c([N+](=O)[O-])c1 | > 80 |  |  |  | 
27 |  | inactive | 4.47 | 6.49 |  |  | O=[N+]([O-])c1cccc(OCCSc2nc3ccccc3[nH]2)c1 | > 80 |  | > 80 |  | 
28 |  | inactive | 4.26 | 6.93 |  |  | Cc1ccccc1OCCSc1nc2ccccc2[nH]1 | > 80 |  | > 80 |  | 

Source: ChEMBL document CHEMBL4190359, “Synthesis and Investigation of S-Substituted 2-Mercaptobenzoimidazoles as Inhibitors of Hedgehog Signaling” (ACS Med Chem Lett, 2017)
